These results are taken from ChEMBL document CHEMBL2321737, “Selective inhibition of glycosyltransferases by bivalent imidazolium salts” (Bioorg Med Chem, 2013).

The target in assay [1] is Beta-1,3-galactosyltransferase 5 (Homo sapiens) (UniProt Q9Y2C3). The experiment in a line: Inhibition of human recombinant soluble His-tagged beta3-GalT5 expressed in insect cells using GlcNAcbeta-Bn as substrate at 0.5 mM after 1 hr in presence of phosphatidylcholine.
Assay [2] has as its target T1, Beta-1,4-galactosyltransferase 1 (Homo sapiens) (UniProt P15291).
T1 sequence (whole entry): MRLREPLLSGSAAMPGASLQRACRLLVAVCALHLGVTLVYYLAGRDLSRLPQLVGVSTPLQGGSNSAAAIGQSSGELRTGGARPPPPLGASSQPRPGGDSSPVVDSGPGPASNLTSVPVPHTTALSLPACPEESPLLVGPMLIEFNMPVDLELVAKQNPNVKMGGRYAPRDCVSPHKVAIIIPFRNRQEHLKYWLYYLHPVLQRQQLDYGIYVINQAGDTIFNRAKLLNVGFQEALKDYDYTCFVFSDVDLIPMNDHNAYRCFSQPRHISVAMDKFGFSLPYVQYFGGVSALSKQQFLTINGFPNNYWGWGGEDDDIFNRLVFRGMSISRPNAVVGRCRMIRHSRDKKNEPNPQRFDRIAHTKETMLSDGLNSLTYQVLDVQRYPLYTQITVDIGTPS
The experiment in a line: Inhibition of human recombinant soluble His-tagged beta4-GalT1 expressed in Escherichia coli BL21 using GlcNAcbeta-Bn as substrate at 0.5 mM after 1 hr relative to control. In outline: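 Single point at 0.5 mM bis-imidazolium salt, 10% ethanol. Acceptor 0.5 mM GlcNAcβ-Bn, donor 0.5 mM UDP-Gal. […] Enzyme: 0.34 µg His-tagged human β4-GalT1 from BL21, or bovine milk β4-GalT1. Mean ± SD of replicates.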

Another assay is filed under the species Bos taurus. The experiment in a line: Inhibition of bovine polypeptide GalNAcT1 using AQPTPPP as substrate at 0.5 mM after 1 hr relative to control.
The target of assay [3] is Glycoprotein-N-acetylgalactosamine 3-beta-galactosyltransferase 1 (Homo sapiens) (UniProt Q9NS00). The experiment in a line: Inhibition of human C1GalT Gal-transferase using GalNAcalpha-Bn as substrate at 0.5 mM after 1 hr in presence of phosphatidylcholine.
Sequence of Glycoprotein-N-acetylgalactosamine 3-beta-galactosyltransferase 1 (Homo sapiens) (Q9NS00 whole entry): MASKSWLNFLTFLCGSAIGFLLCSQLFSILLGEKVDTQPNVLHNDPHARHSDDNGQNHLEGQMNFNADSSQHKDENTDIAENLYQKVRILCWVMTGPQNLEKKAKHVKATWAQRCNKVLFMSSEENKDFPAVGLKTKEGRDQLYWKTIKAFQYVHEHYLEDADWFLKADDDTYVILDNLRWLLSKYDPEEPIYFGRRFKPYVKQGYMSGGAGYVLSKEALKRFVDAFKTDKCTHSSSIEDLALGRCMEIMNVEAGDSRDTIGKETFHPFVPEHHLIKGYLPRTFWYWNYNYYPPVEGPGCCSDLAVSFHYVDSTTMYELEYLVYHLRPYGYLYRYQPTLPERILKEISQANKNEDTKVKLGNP

Structures are written as SMILES. Several values for one entry are separate records, joined by “and”; a condition that tells them apart may be missing. Equal entries are not always repeated. Activity calls are given as the source filed them. The rule behind the calls is not given here. A value given as a limit tells only on which side of the number the result lay.

Sequence of Beta-1,3-galactosyltransferase 5 (Homo sapiens) (Q9Y2C3 whole entry, looked up): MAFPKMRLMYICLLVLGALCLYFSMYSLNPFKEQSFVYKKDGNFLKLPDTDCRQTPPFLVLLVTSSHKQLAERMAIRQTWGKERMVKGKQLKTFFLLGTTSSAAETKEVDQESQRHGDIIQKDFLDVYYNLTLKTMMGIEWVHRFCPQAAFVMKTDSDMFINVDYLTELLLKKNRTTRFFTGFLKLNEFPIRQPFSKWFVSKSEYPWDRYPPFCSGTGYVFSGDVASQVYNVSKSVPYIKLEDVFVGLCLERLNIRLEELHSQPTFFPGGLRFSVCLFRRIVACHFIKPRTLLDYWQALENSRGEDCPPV

`C[n+]1ccn(CCCCCCCCCCCCCCCCCCCCn2cc[n+](C)c2)c1`: the inhibition entry in assay [1] was “inactive”. In addition, the inhibition in assay [2] was 40.7% and 54%; in the assay filed under Bos taurus, 96.8% and 91%; in assay [3], less than 1%.
